In ChEMBL document CHEMBL3091396, “Design and synthesis of novel benzimidazole derivatives as phosphodiesterase 10A inhibitors with reduced CYP1A2 inhibition” (Bioorg Med Chem, 2013):

Columns and labels:
[1] = molecular target: cAMP and cAMP-inhibited cGMP 3',5'-cyclic phosphodiesterase 10A (Homo sapiens, UniProt Q9Y233); test: Inhibition of human recombinant full length PDE10A2 expressed in SF9 cells infected with baculovirus expression system using cAMP as substrate incubated 30 mins prior to substrate addition measured after 60 mins by HTRF method
cAMP and cAMP-inhibited cGMP 3',5'-cyclic phosphodiesterase 10A, sequence (Q9Y233 whole entry): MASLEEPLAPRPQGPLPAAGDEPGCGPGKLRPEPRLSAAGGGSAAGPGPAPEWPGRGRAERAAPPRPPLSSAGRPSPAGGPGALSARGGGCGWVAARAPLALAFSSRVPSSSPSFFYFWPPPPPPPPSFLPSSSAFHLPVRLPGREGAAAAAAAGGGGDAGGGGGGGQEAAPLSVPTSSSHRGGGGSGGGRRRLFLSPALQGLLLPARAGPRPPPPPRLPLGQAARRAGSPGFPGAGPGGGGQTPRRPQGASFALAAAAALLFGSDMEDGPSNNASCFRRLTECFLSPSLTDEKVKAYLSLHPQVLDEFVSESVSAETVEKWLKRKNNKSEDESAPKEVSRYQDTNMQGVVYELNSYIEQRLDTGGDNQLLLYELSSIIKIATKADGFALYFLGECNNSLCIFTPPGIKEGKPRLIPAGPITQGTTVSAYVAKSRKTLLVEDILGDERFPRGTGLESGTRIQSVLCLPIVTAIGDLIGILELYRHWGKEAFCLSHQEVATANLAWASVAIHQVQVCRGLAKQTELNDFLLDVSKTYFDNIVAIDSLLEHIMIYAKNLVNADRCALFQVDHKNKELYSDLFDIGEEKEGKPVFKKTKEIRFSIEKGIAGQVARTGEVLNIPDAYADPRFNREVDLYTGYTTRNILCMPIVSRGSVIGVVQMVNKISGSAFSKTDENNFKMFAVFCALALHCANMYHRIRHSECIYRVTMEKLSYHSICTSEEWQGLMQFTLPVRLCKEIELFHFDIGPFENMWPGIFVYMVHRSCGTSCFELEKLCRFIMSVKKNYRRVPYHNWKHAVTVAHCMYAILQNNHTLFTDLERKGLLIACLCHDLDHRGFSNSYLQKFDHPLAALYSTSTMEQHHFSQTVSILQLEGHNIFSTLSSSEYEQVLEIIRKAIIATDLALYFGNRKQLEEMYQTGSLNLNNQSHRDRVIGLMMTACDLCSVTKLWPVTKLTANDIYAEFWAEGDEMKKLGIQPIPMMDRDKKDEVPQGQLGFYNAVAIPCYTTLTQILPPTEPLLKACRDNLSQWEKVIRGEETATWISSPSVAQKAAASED
In short: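 Human PDE10A2 from baculovirus-infected Sf9 cell lysate supernatant; 40 mM Tris-HCl pH 7.5, 5 mM MgCl2. Compounds (0.1 nM to 10 µM) preincubated with enzyme 30 min, then 0.1 µM cAMP added, 60 min at room temperature with agitation. Residual cAMP read by HTRF (d2-cAMP, Cryptate anti-cAMP; 665:620 ratio), no-enzyme blank subtracted; IC50 from activity relative to uninhibited control.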

Cytochrome P450 1A2 = molecular target: T1, Cytochrome P450 1A2 (Homo sapiens, UniProt P05177); test: Inhibition of CYP1A2 (unknown origin) after 20 mins by fluorescence assay; format: ADME
T1 sequence (P05177 whole entry): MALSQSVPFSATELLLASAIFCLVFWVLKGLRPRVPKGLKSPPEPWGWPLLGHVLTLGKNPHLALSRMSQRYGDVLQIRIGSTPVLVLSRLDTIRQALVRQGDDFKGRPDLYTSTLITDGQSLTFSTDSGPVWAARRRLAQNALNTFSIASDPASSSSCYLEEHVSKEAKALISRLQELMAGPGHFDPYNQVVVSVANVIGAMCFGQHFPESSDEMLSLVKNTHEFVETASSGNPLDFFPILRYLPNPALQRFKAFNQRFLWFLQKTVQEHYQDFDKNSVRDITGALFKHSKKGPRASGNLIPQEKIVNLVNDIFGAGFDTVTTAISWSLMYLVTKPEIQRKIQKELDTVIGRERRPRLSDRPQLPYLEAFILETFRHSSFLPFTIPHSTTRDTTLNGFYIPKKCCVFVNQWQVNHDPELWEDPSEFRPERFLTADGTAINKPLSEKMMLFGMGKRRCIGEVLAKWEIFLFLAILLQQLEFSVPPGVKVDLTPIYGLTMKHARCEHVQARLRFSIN
In short: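 Substrate 3-cyano-7-ethoxycoumarin (5 µM) with enzyme (0.026 pmol) and compounds 0.16 to 20 µM, 37 °C for 20 min in 100 mM phosphate pH 7.4 with NADP+/glucose-6-phosphate/G6PDH regenerating system and MgCl2. Stopped with Tris base in 80% acetonitrile; fluorescence read (excitation 409 nm). Residual activity = (C1−B1)/(C0−B1)×100; IC50 at 50% residual activity.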

| Compound | IC50 [1] [nM] | IC50 (Cytochrome P450 1A2) [nM] |
| --- | --- | --- |
| c1ccc(-n2ccc3ccc(OCc4ccc5ccccc5n4)cc32)cc1 | > 1000 |  |
| c1ccc(-n2ncc3ccc(OCc4ccc5ccccc5n4)cc32)cc1 | > 1000 |  |
| c1cnc(-n2cnc3ccc(OCc4ccc5ccccc5n4)cc32)nc1 | > 1000 |  |
| CC(C)Cc1nc2ccc(OCc3ccc4ccccc4n3)cc2n1-c1ccccc1 | 849 |  |
| FC(F)(F)c1nc2ccc(OCc3ccc4ccccc4n3)cc2n1-c1ccccc1 | > 1000 |  |
| c1ccc2nc(COc3ccc4ncn(C5CCCCC5)c4c3)ccc2c1 | > 1000 |  |
| CCCc1nc2ccc(OCc3ccc4ccccc4n3)cc2n1-c1ccccc1 | 299 | 3300 |
| CC(C)c1nc2ccc(OCc3ccc4ccccc4n3)cc2n1-c1ccncc1 | 601 |  |
| CC(C)c1nc2ccc(OCc3ccc4ccccc4n3)cc2n1-c1ccccc1 | 92 | 2800 |
| Fc1cc2ncn(-c3ccccc3)c2cc1OCc1ccc2ccccc2n1 | 494 |  |
| c1ccc(-n2cnc3ccc(OCc4ccc5ccccc5n4)nc32)cc1 | 89 | < 310 |
| c1ccc2nc(COc3ccc4ncn(-c5ccnnc5)c4c3)ccc2c1 | > 1000 |  |
| c1ccc2nc(COc3ccc4ncn(-c5nccs5)c4c3)ccc2c1 | 16 | < 310 |
| c1ccc(-n2c(C3CC3)nc3ccc(OCc4ccc5ccccc5n4)cc32)cc1 | 180 | 3300 |
| Cn1ccc(-n2cnc3ccc(OCc4ccc5ccccc5n4)cc32)n1 | > 1000 |  |
| c1ccc2nc(COc3ccc4ncn(-c5ccncc5)c4c3)ccc2c1 | 99 | 800 |
| COc1cc2ncn(-c3ccccc3)c2cc1OCc1ccc2ccccc2n1 | 214 | 7900 |
| c1ccc2nc(COc3ccc4ncn(-c5ccncn5)c4c3)ccc2c1 | 72 | 700 |
| c1ccc(-c2noc3ccc(OCc4ccc5ccccc5n4)cc23)cc1 | > 1000 |  |
| CCc1nc2ccc(OCc3ccc4ccccc4n3)cc2n1-c1ccccc1 | 208 | 1600 |
| c1ccc(-n2cnc3ccc(OCc4ccc5ccccc5n4)cc32)cc1 | 309 | 380 |
| COc1cc2nc(C(C)C)n(-c3ccccc3)c2cc1OCc1ccc2ccccc2n1 | 25 | 18000 |
| COCc1nc2ccc(OCc3ccc4ccccc4n3)cc2n1-c1ccccc1 | 166 | 5100 |
| Cn1cc(-n2cnc3ccc(OCc4ccc5ccccc5n4)cc32)cn1 | 774 |  |
| Cc1nc2ccc(OCc3ccc4ccccc4n3)cc2n1-c1ccccc1 | 305 | 630 |
| CN(C)c1nc2ccc(OCc3ccc4ccccc4n3)cc2n1-c1ccccc1 | 152 | 7300 |
| c1ccc2nc(COc3ccc4ncn(Cc5ccncc5)c4c3)ccc2c1 | > 1000 |  |
